The source made the active and inactive calls.
Tests used:
[1] = target: T1, Delta-type opioid receptor (Homo sapiens, UniProt P41143); assay: Agonist activity at Rluc-tagged DOR receptor (unknown origin) expressed in human […] cells co-expressing RGFP-fused to Gbeta1 assessed as increase in DOR/G beta1 protein interaction incubated for 5 mins in presence of coelenterazine by BRET assay; format: cell-based
Mu-type opioid receptor [2] = target: T2, Mu-type opioid receptor (Homo sapiens, UniProt P35372); assay: Potency index, ratio of test compounds EC50 to DADLE EC50 for agonist activity at Rluc-tagged MOR receptor (unknown origin) expressed in human […] cells co-expressing RGFP-fused to Gbeta1; format: cell-based
How it was run: (§1)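 Enriched plasma membranes (3 µg protein) from SH-SY5Y cells stably co-expressing MOR-RLuc and Gβ1-RGFP, in DPBS. Membranes prepared by Dounce homogenisation in sucrose buffer and differential centrifugation. Coelenterazine 5 µM final; ligands in PBS-BSA 0.01% incubated 5 min at room temperature. Read-out is BRET ratio (510/460 nm). […] At least 5 experiments in duplicate.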

Mu-type opioid receptor [3] = target: T2, Mu-type opioid receptor; assay: Potency index, ratio of test compounds intrinsic activity to DADLE intrinsic activity for agonist activity at Rluc-tagged MOR receptor (unknown origin) expressed in human […] cells co-expressing RGFP-fused to Gbeta1; format: cell-based; how it was run: as §1
Homo sapiens = organism: Homo sapiens; assay: Selectivity ratio of agonist activity at Rluc-tagged MOR receptor (unknown origin) expressed in human SH-5YSY cells co-expressing RGFP-fused to Gbeta1 assessed as increase in MOR/G beta1 protein interaction incubated for 5 mins in presence of coelenterazine by BRET assay over Agonist activity at Rluc-tagged DOR receptor (unknown origin) expressed in human […] cells co-expressing RGFP-fused to Gbeta1 assessed as increase in DOR/G beta1 protein interaction incubated for 5 mins in presence of coelenterazine by BRET assay; format: cell-based
Mu-type opioid receptor [4] = target: T2, Mu-type opioid receptor
[5] = target: T1, Delta-type opioid receptor; assay: Agonist activity at Rluc-tagged DOR receptor (unknown origin) expressed in human […] cells co-expressing RGFP-fused to beta-arrestin-2 assessed as increase in DOR/beta-arrestin-2 protein interaction incubated for 5 mins in presence of coelenterazine by BRET assay; format: cell-based
Mu-type opioid receptor [6] = target: T2, Mu-type opioid receptor; assay: Potency index, ratio of test compounds EC50 to DADLE EC50 for agonist activity at Rluc-tagged MOR receptor (unknown origin) expressed in human […] cells co-expressing RGFP-fused to beta-arrestin-2; format: cell-based
How it was run: (§2)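 Whole SH-SY5Y cells stably co-expressing MOR-RLuc and β-arrestin 2-RGFP, plated 24 h before at 100,000 cells/well, in PBS with 0.5 mM MgCl2 and 0.9 mM CaCl2. Coelenterazine 5 µM final, added 15 min before reading; ligands incubated 5 min at room temperature. Read-out is BRET ratio (510/460 nm).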

Mu-type opioid receptor [7] = target: T2, Mu-type opioid receptor; assay: Potency index, ratio of test compounds intrinsic activity to DADLE intrinsic activity for agonist activity at Rluc-tagged MOR receptor (unknown origin) expressed in human […] cells co-expressing RGFP-fused to beta-arrestin-2; format: cell-based; how it was run: as §2
Mu-type opioid receptor [8] = target: T2, Mu-type opioid receptor; assay: Bias factor, change in deltalog(Tau/KA) for agonist activity at Rluc-tagged MOR receptor (unknown origin) expressed in human […] cells co-expressing RGFP-fused to Gbeta1 assessed as increase in MOR/G beta1 protein interaction incubated for 5 mins in presence of coelenterazine by BRET assay to deltalog(Tau/KA) for agonist activity at Rluc-tagged MOR receptor (unknown origin) expressed in human […] cells co-expressing RGFP-fused to MOR/beta-arrestin-2 assessed as increase in beta-arrestin-2 protein interaction incubated for 5 mins in presence of coelenterazine by BRET assay; format: cell-based
Mu-type opioid receptor [9] = target: T2, Mu-type opioid receptor; assay: Potency index, ratio of test compounds pEC50 to DADLE pEC50 for agonist activity at Rluc-tagged MOR receptor (unknown origin) expressed in human […] cells co-expressing RGFP-fused to Gbeta1; format: cell-based
Mu-type opioid receptor [10] = target: T2, Mu-type opioid receptor; assay: Potency index, ratio of test compounds pEC50 to DADLE pEC50 for agonist activity at Rluc-tagged MOR receptor (unknown origin) expressed in human […] cells co-expressing RGFP-fused to beta-arrestin-2; format: cell-based
Mu-type opioid receptor [11] = target: T2, Mu-type opioid receptor; remark: listed apart in the source
Mu-type opioid receptor [12] = target: Mu-type opioid receptor (Rattus norvegicus, UniProt P33535); assay: Displacement of [3H]-DAMGO from MOR in rat brain membranes incubated for 45 mins by liquid scintillation counting; format: cell membranes
How it was run: (§3)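 Rat brain membranes in 50 mM Tris-HCl pH 7.4, incubated 45 min at 35 °C. MOR: 0.4 mg/mL protein with 1 nM [3H]-DAMGO. DOR: 0.5 mg/mL protein with 2 nM [3H]-DPDPE. Filtered and counted by liquid scintillation. Ki from nonlinear regression of a logistic fit. Three experiments in duplicate.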

[13] = target: Delta-type opioid receptor (Rattus norvegicus, UniProt P33533); assay: Displacement of [3H]DPDPE from DOR in rat brain membranes incubated for 45 mins by liquid scintillation counting; format: cell membranes; how it was run: as §3
[14] = target: Kappa-type opioid receptor (Cavia porcellus, UniProt P41144); assay: Displacement of [3H]-U69,593 from KOR in guinea pig brain membranes incubated for 30 mins by liquid scintillation counting; format: cell membranes
How it was run: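 Guinea pig brain membranes (0.5 mg/mL) incubated 30 min at 30 °C with 1 nM [3H]-(+)-U69,593. Filtered and counted by liquid scintillation. Ki from nonlinear regression of a logistic fit. Three experiments in duplicate.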

Rattus norvegicus = organism: Rattus norvegicus; assay: Selectivity ratio of Ki for DOR in rat brain membranes to Ki for MOR in rat brain membranes; format: cell membranes; how it was run: as §3
[15] = Selectivity ratio of Ki for KOR in guinea pig brain membranes to Ki for MOR in rat brain membranes; format: cell membranes
Mus musculus [16] = assay: Antinociceptive activity in ip dosed Swiss CB1 mouse after 60 to 180 mins by radiant heat tail-flick method; format: functional, organism-based
How it was run: (§4)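 Male Swiss CB1 mice (25-30 g), habituated the day before. Radiant heat tail-flick: infrared source aimed at the lower third of the tail at 25 ± 1 °C. Baseline 3-5 s, mean of three readings 5 min apart; 20 s cutoff. Compounds in saline with DMSO (5%), given i.p. Latencies read at 30-180 min. […] Groups of 6-8 mice.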

[17] = Toxicity in Swiss CB1 mouse assessed as locomotor activity at 0.5 to 5.0 mg/kg, ip after 30 to 180 mins; format: organism-based; details: in vivo
[18] = Toxicity in Swiss CB1 mouse assessed as sedation at 0.5 to 5.0 mg/kg, ip after 30 to 180 mins; format: organism-based; details: in vivo
Mus musculus [19] = assay: Antinociceptive activity in ip dosed Swiss CB1 mouse after 30 to 180 mins by radiant heat tail-flick method; format: functional; how it was run: as §4
[20] = Toxicity in Swiss CB1 mouse assessed as locomotor activity at 0.5 to 3.0 mg/kg, ip after 30 to 180 mins; format: organism-based; details: in vivo
[21] = Toxicity in Swiss CB1 mouse assessed as sedation at 0.5 to 3.0 mg/kg, ip after 30 to 180 mins; format: organism-based; details: in vivo

T1 sequence (P41143 whole entry, the tested form may be a part): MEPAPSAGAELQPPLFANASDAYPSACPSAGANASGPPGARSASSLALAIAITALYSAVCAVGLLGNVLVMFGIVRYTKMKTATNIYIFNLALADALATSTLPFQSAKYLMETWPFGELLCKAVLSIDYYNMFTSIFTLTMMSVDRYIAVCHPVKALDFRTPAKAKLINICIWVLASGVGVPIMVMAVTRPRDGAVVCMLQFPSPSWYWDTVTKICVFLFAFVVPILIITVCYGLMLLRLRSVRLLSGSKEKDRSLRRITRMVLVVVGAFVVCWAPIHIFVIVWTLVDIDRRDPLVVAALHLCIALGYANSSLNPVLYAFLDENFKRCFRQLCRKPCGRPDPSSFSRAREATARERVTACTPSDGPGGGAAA
T2 sequence (P35372 whole entry, the tested form may be a part): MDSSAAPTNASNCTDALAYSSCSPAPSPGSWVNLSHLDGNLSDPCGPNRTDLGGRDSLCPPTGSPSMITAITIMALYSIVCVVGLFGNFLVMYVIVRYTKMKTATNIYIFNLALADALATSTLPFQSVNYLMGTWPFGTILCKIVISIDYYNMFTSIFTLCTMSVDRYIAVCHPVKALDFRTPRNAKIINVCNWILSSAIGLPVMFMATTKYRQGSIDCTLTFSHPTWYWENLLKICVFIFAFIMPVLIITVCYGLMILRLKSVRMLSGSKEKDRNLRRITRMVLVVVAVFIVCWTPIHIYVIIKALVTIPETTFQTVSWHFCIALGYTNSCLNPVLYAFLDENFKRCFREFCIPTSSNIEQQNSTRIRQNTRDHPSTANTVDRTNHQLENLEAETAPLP
Sequence of Mu-type opioid receptor (Rattus norvegicus, UniProt P33535) (P33535 whole entry): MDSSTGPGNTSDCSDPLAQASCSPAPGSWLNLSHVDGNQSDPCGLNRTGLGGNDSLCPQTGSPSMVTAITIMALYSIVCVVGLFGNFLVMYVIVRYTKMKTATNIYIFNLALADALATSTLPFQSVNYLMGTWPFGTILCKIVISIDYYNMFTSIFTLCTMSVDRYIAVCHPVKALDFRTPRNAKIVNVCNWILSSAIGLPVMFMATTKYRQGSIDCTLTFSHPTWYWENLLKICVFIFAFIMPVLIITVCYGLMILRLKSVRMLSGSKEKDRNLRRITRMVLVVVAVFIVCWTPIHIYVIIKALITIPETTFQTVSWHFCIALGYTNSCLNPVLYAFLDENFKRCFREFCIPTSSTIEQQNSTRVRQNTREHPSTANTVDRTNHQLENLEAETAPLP
Sequence of Delta-type opioid receptor (Rattus norvegicus, UniProt P33533) (P33533 whole entry): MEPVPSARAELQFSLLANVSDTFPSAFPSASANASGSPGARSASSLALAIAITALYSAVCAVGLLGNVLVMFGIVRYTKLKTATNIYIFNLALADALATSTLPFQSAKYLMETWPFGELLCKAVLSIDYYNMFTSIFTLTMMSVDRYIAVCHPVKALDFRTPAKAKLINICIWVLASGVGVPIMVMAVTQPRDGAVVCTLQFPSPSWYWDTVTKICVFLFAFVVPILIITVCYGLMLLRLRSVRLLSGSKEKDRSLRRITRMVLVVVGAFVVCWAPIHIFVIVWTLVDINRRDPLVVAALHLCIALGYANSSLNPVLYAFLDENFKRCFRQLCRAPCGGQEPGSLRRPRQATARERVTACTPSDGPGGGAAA
Sequence of Kappa-type opioid receptor (P41144 whole entry): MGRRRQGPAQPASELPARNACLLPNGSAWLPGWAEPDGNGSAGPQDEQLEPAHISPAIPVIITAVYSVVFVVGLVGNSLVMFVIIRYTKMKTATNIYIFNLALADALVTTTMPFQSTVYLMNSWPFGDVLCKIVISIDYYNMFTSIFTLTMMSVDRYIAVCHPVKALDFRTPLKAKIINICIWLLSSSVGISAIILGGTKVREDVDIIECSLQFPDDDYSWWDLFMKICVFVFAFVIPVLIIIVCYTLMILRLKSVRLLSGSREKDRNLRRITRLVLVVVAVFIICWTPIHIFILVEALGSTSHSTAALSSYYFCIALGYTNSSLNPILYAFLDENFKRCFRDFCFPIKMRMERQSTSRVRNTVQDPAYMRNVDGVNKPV

SMILES | EC50 [1] [nM] | Ratio (Mu-type opioid receptor [2]) | Ratio (Mu-type opioid receptor [3]) | Ratio (Homo sapiens) | EC50 (Mu-type opioid receptor [4]) [nM] | EC50 [5] [nM] | Ratio (Mu-type opioid receptor [6]) | Ratio (Mu-type opioid receptor [7]) | fold change (FC) (Mu-type opioid receptor [8]) | Ratio (Mu-type opioid receptor [9]) | Ratio (Mu-type opioid receptor [10]) | EC50 (Mu-type opioid receptor [11]) [nM] | Ki (Mu-type opioid receptor [12]) [nM] | Ki [13] [nM] | Ki [14] [nM] | Ratio Ki (Rattus norvegicus) | Ratio Ki [15] | ED50 (Mus musculus [19]) [mg/kg] | further results
C[C@H]1[C@H]2Cc3ccc(O)cc3[C@]1(C)CCN2C[C@H](O)c1ccccc1 | 58.9 | 0.19 | 0.82 | 0.4 | 22.4 |  |  |  |  |  |  |  |  |  |  |  |  |  | 
COC(CN1CC[C@@]2(C)c3cc(O)ccc3C[C@@H]1[C@@H]2C)c1ccccc1 (some centres undefined) | 95.5 | 0.1 | 0.92 |  | 12.6 | 2240 | 0.2 | 0.71 | 0.57 | 10 | 5 | 275 |  |  |  |  |  |  | 
C[C@H]1[C@H]2Cc3ccc(O)cc3[C@]1(C)CCN2C[C@@H](O)c1ccccc1 | 14.5 | 0.06 | 0.87 | 0.46 | 6.61 |  |  |  |  |  |  |  |  |  |  |  |  |  | 
CO[C@@H](CN1CC[C@@]2(C)c3cc(O)ccc3C[C@@H]1[C@@H]2C)c1ccccc1 |  |  |  |  |  |  |  |  |  |  |  |  | 12.3 | 151 | 236 | 12.3 | 19.2 | 1.8 | Activity (Mus musculus [16]): Active; Activity [17]: Non-Toxic; Activity [18]: Non-Toxic
CO[C@H](CN1CC[C@@]2(C)c3cc(O)ccc3C[C@@H]1[C@@H]2C)c1ccccc1 | 32.4 | 0.04 | 0.93 |  | 4.68 | 1860 | 0.11 | 0.72 | 0.82 | 30 | 9 | 151 | 0.5 | 2.59 | 26.5 | 5.18 | 53 | 0.6 | Activity [20]: Non-Toxic; Activity [21]: Non-Toxic
